Assay results as given in ChEMBL document CHEMBL1158464, “Structure-activity relationships and cancer-cell selective toxicity of novel inhibitors of glioma-associated oncogene homologue 1 (Gli1) mediated transcription” (J Med Chem, 2009).
The source made the active and inactive calls. No cut-off for these calls is given here.

Tested on: C3H 10T1/2
Assay: Inhibition of Photinus pyralis and Renilla luciferase expression exogenously transfected in mouse C3H10T1/2 cell lysate at 40 uM after 40 mins at room temperature by promega steady-glo luciferase assay
Format: functional, cell-free
Conditions: not given
With `C[C@H](C(=O)NCCc1ccc(O)cc1)c1cccc(C(=O)c2ccccc2)c1` the inhibition was “inactive”.

Tested on: not listed separately
Assay: Cytotoxicity against mouse C3H10T1/2 cells
Format: cell-based
Conditions: c3h 10t1/2
In the case of `C[C@H](C(=O)NCCc1ccc(O)cc1)c1cccc(C(=O)c2ccccc2)c1`, the Activity is reported as “Non-toxic”.

Tested on: Raji
Assay: Cytotoxicity against human Raji cells at 40 uM/well after 68 hrs by alamar blue assay
Format: functional, cell-based
Conditions: not given
In short: (§1)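 Cells plated in appropriate medium 24 h before compound. A 10 mM DMSO stock was diluted in EMEM to 160 µM (4×) and added in triplicate to a final 40 µM. Incubated 68 h at 37 °C, then Alamar Blue for 4 h at 37 °C. Fluorescence read at ex 510/em 590 nm. Viability taken relative to DMSO control wells.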
For `C[C@H](C(=O)NCCc1ccc(O)cc1)c1cccc(C(=O)c2ccccc2)c1`, the Activity was “Active”.

Tested on: C3H 10T1/2
Assay: Inhibition of human Gli1 protein expression exogenously transfected in mouse C3H10T1/2 cells at 40 uM by Western blot analysis
Format: functional, cell-based
Conditions: not given
For `C[C@H](C(=O)NCCc1ccc(O)cc1)c1cccc(C(=O)c2ccccc2)c1`, the inhibition was “inactive”.

Tested on: not listed separately
Assay: Stability in mouse C3H10T1/2 cells assessed as compound degradation at 40 uM after 24 hrs by LCMS analysis
Format: ADME, cell-based
Conditions: c3h 10t1/2, 24 h
In the case of `C[C@H](C(=O)NCCc1ccc(O)cc1)c1cccc(C(=O)c2ccccc2)c1`, the Stability is reported as “Stable”.

Molecular target: T1, Zinc finger protein GLI1 (Homo sapiens) (UniProt P08151)
T1 sequence (whole entry): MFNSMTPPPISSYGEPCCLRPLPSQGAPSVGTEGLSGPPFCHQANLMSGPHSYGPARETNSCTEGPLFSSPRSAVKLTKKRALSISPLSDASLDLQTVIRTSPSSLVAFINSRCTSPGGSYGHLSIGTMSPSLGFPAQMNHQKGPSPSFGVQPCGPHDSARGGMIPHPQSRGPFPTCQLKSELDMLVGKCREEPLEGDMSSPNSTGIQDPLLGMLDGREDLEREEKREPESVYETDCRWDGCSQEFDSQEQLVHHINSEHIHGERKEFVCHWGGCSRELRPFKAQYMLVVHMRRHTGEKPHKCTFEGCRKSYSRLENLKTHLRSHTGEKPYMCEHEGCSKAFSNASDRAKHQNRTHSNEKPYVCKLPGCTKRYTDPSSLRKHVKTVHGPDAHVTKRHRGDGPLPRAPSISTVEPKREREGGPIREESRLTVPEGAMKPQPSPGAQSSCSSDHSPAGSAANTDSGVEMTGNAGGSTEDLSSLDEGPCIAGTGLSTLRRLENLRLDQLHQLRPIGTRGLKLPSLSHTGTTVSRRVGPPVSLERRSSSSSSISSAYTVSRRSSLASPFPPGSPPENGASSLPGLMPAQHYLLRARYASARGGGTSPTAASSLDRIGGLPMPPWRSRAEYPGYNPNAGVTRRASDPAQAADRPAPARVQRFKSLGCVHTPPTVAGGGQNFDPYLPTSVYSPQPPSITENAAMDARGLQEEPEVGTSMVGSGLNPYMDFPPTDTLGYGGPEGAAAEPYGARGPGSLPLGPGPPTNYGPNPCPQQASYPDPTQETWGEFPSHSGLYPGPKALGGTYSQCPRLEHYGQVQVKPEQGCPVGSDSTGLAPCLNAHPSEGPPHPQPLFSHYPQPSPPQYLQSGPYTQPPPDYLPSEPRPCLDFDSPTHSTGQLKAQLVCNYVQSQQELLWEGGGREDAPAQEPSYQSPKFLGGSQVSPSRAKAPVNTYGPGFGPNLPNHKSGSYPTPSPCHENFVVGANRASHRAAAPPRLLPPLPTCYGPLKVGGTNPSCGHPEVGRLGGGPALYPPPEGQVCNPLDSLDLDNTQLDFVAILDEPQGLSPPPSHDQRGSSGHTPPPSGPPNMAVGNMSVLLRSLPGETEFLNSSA
Assay: Inhibition of endogenously overexpressed Gli1-mediated transcriptional activity in human Rh30 cells at 10 uM after 24 hrs by luciferase reporter gene assay
Format: cell-based
Conditions: not given
In short: (§2)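 Human Rh30 rhabdomyosarcoma cells (endogenous Gli1, no exogenous Gli1) in RPMI-1640 with 10% FBS were transfected overnight with Fugene6, GliLuc-BS (500 ng/mL) and pRL-CMV (2.5 ng/mL). Cells were replated, given compound or DMSO 18 h later, and exposed for 24 h at 37 °C, 5% CO2. Read-out was dual luciferase firefly/Renilla, triplicate, DMSO = 0%.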
For `C[C@H](C(=O)NCCc1ccc(O)cc1)c1cccc(C(=O)c2ccccc2)c1`, the inhibition was “Active”.

Tested on: C3H 10T1/2
Assay: Inhibition of Photinus pyralis luciferase expression exogenously transfected in mouse C3H10T1/2 cell lysate at 60 uM after 40 mins at room temperature by promega steady-glo luciferase assay
Format: functional, cell-free
Conditions: not given
For `C[C@H](C(=O)NCCc1ccc(O)cc1)c1cccc(C(=O)c2ccccc2)c1`, the inhibition was “inactive”.

Tested on: Daoy
Assay: Cytotoxicity against human DaOY cells at 40 uM/well after 68 hrs by alamar blue assay
Format: functional, cell-based
Conditions: not given
In short: as §1
With `C[C@H](C(=O)NCCc1ccc(O)cc1)c1cccc(C(=O)c2ccccc2)c1` the Activity was “Active”.

Tested on: C3H 10T1/2
Assay: Inhibition of Photinus pyralis and Renilla luciferase expression exogenously transfected in mouse C3H10T1/2 cell lysate at 60 uM after 40 mins at room temperature by promega steady-glo luciferase assay
Format: functional, cell-free
Conditions: not given
In the case of `C[C@H](C(=O)NCCc1ccc(O)cc1)c1cccc(C(=O)c2ccccc2)c1`, the inhibition is reported as “inactive”.

Tested on: C3H 10T1/2
Assay: Inhibition of Renilla luciferase expression exogenously transfected in mouse C3H10T1/2 cell lysate at 60 uM after 40 mins at room temperature by promega steady-glo luciferase assay
Format: functional, cell-free
Conditions: not given
With `C[C@H](C(=O)NCCc1ccc(O)cc1)c1cccc(C(=O)c2ccccc2)c1` the inhibition was “inactive”.

Molecular target: T1, Zinc finger protein GLI1 (Homo sapiens)
Assay: Inhibition of endogenously overexpressed Gli1-mediated transcriptional activity in human Rh30 cells at 40 uM after 24 hrs by luciferase reporter gene assay
Format: cell-based
Conditions: not given
In short: as §2
For `C[C@H](C(=O)NCCc1ccc(O)cc1)c1cccc(C(=O)c2ccccc2)c1`, the inhibition was “Active”.

Tested on: C3H 10T1/2
Assay: Inhibition of Renilla luciferase expression exogenously transfected in mouse C3H10T1/2 cell lysate at 20 uM after 40 mins at room temperature by promega steady-glo luciferase assay
Format: functional, cell-free
Conditions: not given
In the case of `C[C@H](C(=O)NCCc1ccc(O)cc1)c1cccc(C(=O)c2ccccc2)c1`, the inhibition is reported as “inactive”.

Molecular target: T1, Zinc finger protein GLI1 (Homo sapiens)
Assay: Inhibition of exogenously transfected human Gli1-mediated transcriptional activity in mouse C3H10T1/2 cells at 40 uM after 24 hrs by luciferase reporter gene assay
Format: cell-based
Conditions: C3H 10T1/2
In short: (§3)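 They were replated 18 h later, given compound or DMSO 6 h after plating, and exposed for 24 h at 37 °C, 5% CO2. Lysate was read by dual luciferase as firefly/Renilla, triplicate, DMSO = 0%. IC50 came from curve fitting.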
In the case of `C[C@H](C(=O)NCCc1ccc(O)cc1)c1cccc(C(=O)c2ccccc2)c1`, the inhibition is reported as “Active”.

Tested on: HepG2
Assay: Cytotoxicity against human HepG2 cells at 40 uM/well after 68 hrs by alamar blue assay
Format: functional, cell-based
Conditions: not given
In short: as §1
In the case of `C[C@H](C(=O)NCCc1ccc(O)cc1)c1cccc(C(=O)c2ccccc2)c1`, the Activity is reported as “inactive”.

Tested on: C3H 10T1/2
Assay: Inhibition of Renilla luciferase expression exogenously transfected in mouse C3H10T1/2 cell lysate at 40 uM after 40 mins at room temperature by promega steady-glo luciferase assay
Format: functional, cell-free
Conditions: not given
For `C[C@H](C(=O)NCCc1ccc(O)cc1)c1cccc(C(=O)c2ccccc2)c1`, the inhibition was “inactive”.

Tested on: DU-145
Assay: Cytotoxicity against human DU145 cells at 40 uM/well after 68 hrs by alamar blue assay
Format: functional, cell-based
Conditions: not given
In short: as §1
With `C[C@H](C(=O)NCCc1ccc(O)cc1)c1cccc(C(=O)c2ccccc2)c1` the Activity was “Active”.

Tested on: SJRH30
Assay: Cytotoxicity against human Rh30 cells at 40 uM/well after 68 hrs by alamar blue assay
Format: functional, cell-based
Conditions: not given
In short: as §1
In the case of `C[C@H](C(=O)NCCc1ccc(O)cc1)c1cccc(C(=O)c2ccccc2)c1`, the Activity is reported as “Active”.

Tested on: C3H 10T1/2
Assay: Inhibition of Photinus pyralis luciferase expression exogenously transfected in mouse C3H10T1/2 cell lysate at 40 uM after 40 mins at room temperature by promega steady-glo luciferase assay
Format: functional, cell-free
Conditions: not given
With `C[C@H](C(=O)NCCc1ccc(O)cc1)c1cccc(C(=O)c2ccccc2)c1` the inhibition was “inactive”.

Tested on: MDA-MB-231
Assay: Cytotoxicity against human MDA-MB-231 cells at 40 uM/well after 68 hrs by alamar blue assay
Format: functional, cell-based
Conditions: not given
In short: as §1
For `C[C@H](C(=O)NCCc1ccc(O)cc1)c1cccc(C(=O)c2ccccc2)c1`, the Activity was “Active”.

Tested on: C3H 10T1/2
Assay: Inhibition of Photinus pyralis luciferase expression exogenously transfected in mouse C3H10T1/2 cell lysate at 20 uM after 40 mins at room temperature by promega steady-glo luciferase assay
Format: functional, cell-free
Conditions: not given
With `C[C@H](C(=O)NCCc1ccc(O)cc1)c1cccc(C(=O)c2ccccc2)c1` the inhibition was “inactive”.

Molecular target: T1, Zinc finger protein GLI1 (Homo sapiens)
Assay: Inhibition of endogenously overexpressed Gli1-mediated transcriptional activity in human Rh30 cells at 20 uM after 24 hrs by luciferase reporter gene assay
Format: cell-based
Conditions: not given
In short: as §2
For `C[C@H](C(=O)NCCc1ccc(O)cc1)c1cccc(C(=O)c2ccccc2)c1`, the inhibition was “Active”.

Tested on: LN-229
Assay: Cytotoxicity against human LN229 cells at 40 uM/well after 68 hrs by alamar blue assay
Format: functional, cell-based
Conditions: not given
In short: as §1
In the case of `C[C@H](C(=O)NCCc1ccc(O)cc1)c1cccc(C(=O)c2ccccc2)c1`, the Activity is reported as “inactive”.

Molecular target: T1, Zinc finger protein GLI1 (Homo sapiens)
Assay: Inhibition of exogenously transfected human Gli1-mediated transcriptional activity in mouse C3H10T1/2 cells at 20 uM after 24 hrs by luciferase reporter gene assay
Format: cell-based
Conditions: C3H 10T1/2
In short: as §3
With `C[C@H](C(=O)NCCc1ccc(O)cc1)c1cccc(C(=O)c2ccccc2)c1` the inhibition was “Active”.

Tested on: BJ
Assay: Cytotoxicity against human TERT-immortalized human BJ cells at 40 uM/well after 68 hrs by alamar blue assay
Format: cell-based
Conditions: not given
In short: as §1
With `C[C@H](C(=O)NCCc1ccc(O)cc1)c1cccc(C(=O)c2ccccc2)c1` the Activity was “Non-toxic”.

Tested on: C3H 10T1/2
Assay: Inhibition of human Gli1 protein expression exogenously transfected in mouse C3H10T1/2 cells at 20 uM by Western blot analysis
Format: functional, cell-based
Conditions: not given
With `C[C@H](C(=O)NCCc1ccc(O)cc1)c1cccc(C(=O)c2ccccc2)c1` the inhibition was “inactive”.

Tested on: C3H 10T1/2
Assay: Inhibition of Photinus pyralis and Renilla luciferase expression exogenously transfected in mouse C3H10T1/2 cell lysate at 20 uM after 40 mins at room temperature by promega steady-glo luciferase assay
Format: functional, cell-free
Conditions: not given
For `C[C@H](C(=O)NCCc1ccc(O)cc1)c1cccc(C(=O)c2ccccc2)c1`, the inhibition was “inactive”.

Molecular target: Zinc finger protein GLI2 (Homo sapiens, UniProt P10070)
Sequence (P10070 whole entry, looked up): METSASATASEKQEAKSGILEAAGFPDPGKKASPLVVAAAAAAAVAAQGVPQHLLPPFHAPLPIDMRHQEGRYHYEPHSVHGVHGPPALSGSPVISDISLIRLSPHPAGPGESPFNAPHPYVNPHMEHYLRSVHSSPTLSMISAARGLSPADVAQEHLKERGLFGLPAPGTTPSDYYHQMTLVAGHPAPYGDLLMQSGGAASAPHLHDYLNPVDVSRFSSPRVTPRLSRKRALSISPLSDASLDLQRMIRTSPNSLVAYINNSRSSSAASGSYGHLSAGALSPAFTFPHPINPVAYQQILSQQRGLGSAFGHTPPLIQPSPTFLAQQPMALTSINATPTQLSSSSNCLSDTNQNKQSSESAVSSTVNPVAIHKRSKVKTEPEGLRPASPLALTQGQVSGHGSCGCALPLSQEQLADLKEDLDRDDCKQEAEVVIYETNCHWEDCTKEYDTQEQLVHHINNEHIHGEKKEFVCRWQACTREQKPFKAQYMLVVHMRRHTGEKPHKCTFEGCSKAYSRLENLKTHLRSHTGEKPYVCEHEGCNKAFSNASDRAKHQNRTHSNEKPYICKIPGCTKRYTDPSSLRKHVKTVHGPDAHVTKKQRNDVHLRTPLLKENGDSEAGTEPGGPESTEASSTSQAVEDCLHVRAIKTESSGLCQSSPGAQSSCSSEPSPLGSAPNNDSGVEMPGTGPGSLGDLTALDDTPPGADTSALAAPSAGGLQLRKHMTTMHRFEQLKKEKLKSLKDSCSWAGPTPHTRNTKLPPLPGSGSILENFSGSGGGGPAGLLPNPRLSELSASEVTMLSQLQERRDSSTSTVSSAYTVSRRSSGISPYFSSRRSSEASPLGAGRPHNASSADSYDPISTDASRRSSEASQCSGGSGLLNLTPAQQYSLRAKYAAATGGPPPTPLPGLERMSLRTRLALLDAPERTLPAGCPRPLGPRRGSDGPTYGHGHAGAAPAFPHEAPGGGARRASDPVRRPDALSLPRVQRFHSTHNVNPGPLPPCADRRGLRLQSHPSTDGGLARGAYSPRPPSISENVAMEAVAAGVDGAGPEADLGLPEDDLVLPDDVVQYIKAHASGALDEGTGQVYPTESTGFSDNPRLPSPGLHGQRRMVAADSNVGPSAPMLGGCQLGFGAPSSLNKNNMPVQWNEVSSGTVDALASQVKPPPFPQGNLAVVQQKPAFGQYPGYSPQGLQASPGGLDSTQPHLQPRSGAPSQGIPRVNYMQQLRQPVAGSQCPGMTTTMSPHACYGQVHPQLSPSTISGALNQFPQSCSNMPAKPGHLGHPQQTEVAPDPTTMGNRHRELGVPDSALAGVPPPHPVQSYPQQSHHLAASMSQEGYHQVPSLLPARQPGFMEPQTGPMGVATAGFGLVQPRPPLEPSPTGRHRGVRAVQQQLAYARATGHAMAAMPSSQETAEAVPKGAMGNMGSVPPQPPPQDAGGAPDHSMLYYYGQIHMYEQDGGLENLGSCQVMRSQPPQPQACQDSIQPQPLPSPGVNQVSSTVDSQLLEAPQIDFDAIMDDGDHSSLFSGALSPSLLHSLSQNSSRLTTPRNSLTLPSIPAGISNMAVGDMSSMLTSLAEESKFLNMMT
Assay: Inhibition of exogenously transfected human Gli2 delta-N-mediated transcriptional activity in mouse C3H10T1/2 cells after 24 hrs by luciferase reporter gene assay
Format: cell-based
Conditions: c3h 10t1/2
In short: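 C3H10T1/2 reporter assay run as for hGli1, but with an amino-terminal repressor-domain-deleted hGli2 (ΔNhGli2) in place of hGli1, plus GliLuc-BS and pRL-TK via Fugene6. Compound or DMSO was given for 24 h at 37 °C. Read-out was dual luciferase firefly/Renilla in triplicate, with dose-response curve fitting.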
In the case of `C[C@H](C(=O)NCCc1ccc(O)cc1)c1cccc(C(=O)c2ccccc2)c1`, the IC50 is reported as 35.2 µM.
